Measurements reported in ChEMBL document CHEMBL2163332 (J Med Chem, 2012).
Active and inactive are the calls of the source. The calls are words filed in the database; no cut-off is given here.

Test system: not listed separately
Assay: Selectivity ratio of Ki for Myc-tagged delta opioid receptor to Ki for FLAG-tagged mu opioid receptor
Settings: not given
In the case of `C=C(C(N)=O)[C@@H](NC(=O)C(=C)[C@@H](NC(=O)[C@@H]1CCCN1C(=O)[C@@H](N)Cc1ccc(O)cc1)c1ccccc1)c1ccccc1`, the Ratio Ki is reported as 699. `C=C(C(=O)N[C@@H](Cc1ccccc1)C(N)=O)[C@@H](NC(=O)[C@@H]1CCCN1C(=O)[C@@H](N)Cc1ccc(O)cc1)c1ccccc1` showed a Ratio Ki of 576. For `C=C(C(N)=O)[C@@H](NC(=O)[C@H](Cc1c[nH]c2ccccc12)NC(=O)[C@@H]1CCCN1C(=O)[C@@H](N)Cc1ccc(O)cc1)c1ccc2c(c1)OCO2`, the Ratio Ki was 2420. Work on `C=C(C(N)=O)[C@@H](NC(=O)[C@H](Cc1c[nH]c2ccccc12)NC(=O)[C@@H]1CCCN1C(=O)[C@@H](N)Cc1ccc(O)cc1)c1cccc(Cl)c1` yielded a Ratio Ki of 1670.

Molecular target: T1, Mu-type opioid receptor (Homo sapiens, UniProt P35372)
T1 sequence (P35372 whole entry): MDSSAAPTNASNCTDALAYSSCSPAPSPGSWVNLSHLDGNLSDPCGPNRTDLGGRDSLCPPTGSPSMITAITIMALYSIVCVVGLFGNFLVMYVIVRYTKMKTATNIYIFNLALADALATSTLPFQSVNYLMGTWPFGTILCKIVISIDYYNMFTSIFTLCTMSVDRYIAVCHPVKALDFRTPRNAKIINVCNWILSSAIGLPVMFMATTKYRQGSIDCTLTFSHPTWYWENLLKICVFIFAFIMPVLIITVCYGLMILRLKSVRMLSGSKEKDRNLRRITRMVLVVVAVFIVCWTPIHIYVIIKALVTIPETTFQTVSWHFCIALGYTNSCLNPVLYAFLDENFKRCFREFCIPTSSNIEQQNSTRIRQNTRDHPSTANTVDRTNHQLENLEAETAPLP
Assay: Displacement of [3H]DAMGO from FLAG-tagged mu opioid receptor expressed in HEK293 cells after 60 mins by liquid scintillation counter
Assay type: cell-based
Settings: not given
Molecule `C=C(C(N)=O)[C@@H](NC(=O)C(=C)[C@@H](NC(=O)[C@@H]1CCCN1C(=O)[C@@H](N)Cc1ccc(O)cc1)c1ccccc1)c1ccccc1` has a Ki of 15.7 nM. With `C=C(C(=O)N[C@@H](Cc1ccccc1)C(N)=O)[C@@H](NC(=O)[C@@H]1CCCN1C(=O)[C@@H](N)Cc1ccc(O)cc1)c1ccccc1` the Ki was 103 nM. `C=C(C(N)=O)[C@@H](NC(=O)[C@H](Cc1c[nH]c2ccccc12)NC(=O)[C@@H]1CCCN1C(=O)[C@@H](N)Cc1ccc(O)cc1)c1ccc2c(c1)OCO2` gave a Ki of 7.73 nM. Work on `C=C(C(N)=O)[C@@H](NC(=O)[C@H](Cc1c[nH]c2ccccc12)NC(=O)[C@@H]1CCCN1C(=O)[C@@H](N)Cc1ccc(O)cc1)c1cccc(Cl)c1` yielded a Ki of 3.49 nM.

Test system: not listed separately
Assay: Half life in mouse brain homogenates
Assay type: ADME, tissue-based
Settings: brain homogenate
How it was run: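 Peptide incubated at 37 °C in twice-washed 15% mouse brain membrane homogenate, final protein 2.1 mg/mL in 50 mM Tris, pH 7.4. Aliquots centrifuged 13000g, 15 min, 4 °C, filtered 0.22 μm and analysed by C18 RP-HPLC (acetonitrile/water, 0.05% TFA). Half-life from pseudo-first-order disappearance kinetics; at least three experiments.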
Molecule `C=C(C(N)=O)[C@@H](NC(=O)[C@H](Cc1c[nH]c2ccccc12)NC(=O)[C@@H]1CCCN1C(=O)[C@@H](N)Cc1ccc(O)cc1)c1cccc(Cl)c1` has a half-life of 1.5 h.

Molecular target: Delta-type opioid receptor (Homo sapiens, UniProt P41143)
Sequence (P41143 whole entry): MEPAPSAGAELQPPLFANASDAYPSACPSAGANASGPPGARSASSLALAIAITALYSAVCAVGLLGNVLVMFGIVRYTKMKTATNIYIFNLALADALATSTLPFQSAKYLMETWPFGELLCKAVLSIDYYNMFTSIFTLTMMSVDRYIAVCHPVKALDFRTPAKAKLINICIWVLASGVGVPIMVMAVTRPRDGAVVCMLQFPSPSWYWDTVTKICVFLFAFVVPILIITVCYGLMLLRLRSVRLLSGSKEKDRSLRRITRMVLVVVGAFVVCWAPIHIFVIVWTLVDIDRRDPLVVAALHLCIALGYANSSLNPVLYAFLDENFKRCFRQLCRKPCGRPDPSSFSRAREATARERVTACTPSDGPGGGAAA
Assay: Displacement of [3H]DPDPE from Myc-tagged delta opioid receptor expressed in HEK293 cells after 60 mins by liquid scintillation counter
Assay type: cell-based
Settings: not given
Molecule `C=C(C(N)=O)[C@@H](NC(=O)C(=C)[C@@H](NC(=O)[C@@H]1CCCN1C(=O)[C@@H](N)Cc1ccc(O)cc1)c1ccccc1)c1ccccc1` has a Ki of 11000 nM. With `C=C(C(=O)N[C@@H](Cc1ccccc1)C(N)=O)[C@@H](NC(=O)[C@@H]1CCCN1C(=O)[C@@H](N)Cc1ccc(O)cc1)c1ccccc1` the Ki was 59300 nM. In the case of `C=C(C(N)=O)[C@@H](NC(=O)[C@H](Cc1c[nH]c2ccccc12)NC(=O)[C@@H]1CCCN1C(=O)[C@@H](N)Cc1ccc(O)cc1)c1ccc2c(c1)OCO2`, the Ki is reported as 18700 nM. `C=C(C(N)=O)[C@@H](NC(=O)[C@H](Cc1c[nH]c2ccccc12)NC(=O)[C@@H]1CCCN1C(=O)[C@@H](N)Cc1ccc(O)cc1)c1cccc(Cl)c1` gave a Ki of 5820 nM.

Molecular target: Delta-type opioid receptor (Mus musculus, UniProt P32300)
Sequence (P32300 whole entry): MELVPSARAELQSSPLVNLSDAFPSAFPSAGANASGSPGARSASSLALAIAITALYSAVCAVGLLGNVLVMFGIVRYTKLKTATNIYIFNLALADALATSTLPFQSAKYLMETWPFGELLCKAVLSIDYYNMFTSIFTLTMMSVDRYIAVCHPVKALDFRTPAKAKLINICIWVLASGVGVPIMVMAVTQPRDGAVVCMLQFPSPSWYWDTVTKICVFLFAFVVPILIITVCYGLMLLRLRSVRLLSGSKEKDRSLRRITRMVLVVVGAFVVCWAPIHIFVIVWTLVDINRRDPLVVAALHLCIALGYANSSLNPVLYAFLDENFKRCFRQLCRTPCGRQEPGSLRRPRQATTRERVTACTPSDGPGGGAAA
Assay: Agonist activity at delta opioid receptor in Kunming mouse vas deferens assessed as inhibition of electrically-stimulated muscle contraction
Assay type: functional, tissue-based
Settings: not given
`C=C(C(N)=O)[C@@H](NC(=O)C(=C)[C@@H](NC(=O)[C@@H]1CCCN1C(=O)[C@@H](N)Cc1ccc(O)cc1)c1ccccc1)c1ccccc1` gave an IC50 of 166 nM. `C=C(C(=O)N[C@@H](Cc1ccccc1)C(N)=O)[C@@H](NC(=O)[C@@H]1CCCN1C(=O)[C@@H](N)Cc1ccc(O)cc1)c1ccccc1` gave an IC50 greater than 10000 nM. Molecule `C=C(C(N)=O)[C@@H](NC(=O)[C@H](Cc1c[nH]c2ccccc12)NC(=O)[C@@H]1CCCN1C(=O)[C@@H](N)Cc1ccc(O)cc1)c1ccc2c(c1)OCO2` has an IC50 of 432 nM. In the case of `C=C(C(N)=O)[C@@H](NC(=O)[C@H](Cc1c[nH]c2ccccc12)NC(=O)[C@@H]1CCCN1C(=O)[C@@H](N)Cc1ccc(O)cc1)c1cccc(Cl)c1`, the IC50 is reported as 69.4 nM.

Test system: Mus musculus
Assay: Antinociceptive activity in Kunming mouse assessed as inhibition of heat-induced tail flick at 0.67 to 20 nmol/kg, icv
Assay type: functional, organism-based
Settings: TDE = time-dependent effect
How it was run: (§1)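 Male Kunming mice (18−22 g), peptide or saline given icv; tail immersed in 50 ± 0.2 °C water and withdrawal latency recorded; only mice with baseline latency about 3−5 s used. Readings at 5, 10, 15, 20, 30, 40, 50 and 60 min post-injection; 10−15 mice per group. Naloxone 2 mg/kg ip 10 min before icv dosing for antagonism. ED50 with 95% confidence limits by graded dose−response.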
With `C=C(C(N)=O)[C@@H](NC(=O)[C@H](Cc1c[nH]c2ccccc12)NC(=O)[C@@H]1CCCN1C(=O)[C@@H](N)Cc1ccc(O)cc1)c1cccc(Cl)c1` the inhibition was “tde”.

Molecular target: T1, Mu-type opioid receptor
Assay: Agonist activity at mu opioid receptor expressed in HEK293 cells assessed as inhibition of forskolin-induced cAMP accumulation after 30 mins by liquid scintillation counter relative to control
Assay type: functional, cell-based
Settings: not given
How it was run: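 MOR-expressing HEK293 cells seeded at 80% confluence the day before, washed with serum-free medium, preincubated 10 min at 37 °C with 1 mM IBMX, then peptide (5 × 10−11 to 5 × 10−5 M) with 50 μM forskolin added for 30 min at 37 °C. Lysis in 0.2 N HCl, neutralisation, cAMP measured by competition with [3H]cAMP for PKA (≥2 h, 4 °C) and charcoal separation; scintillation counting.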
Molecule `C=C(C(N)=O)[C@@H](NC(=O)C(=C)[C@@H](NC(=O)[C@@H]1CCCN1C(=O)[C@@H](N)Cc1ccc(O)cc1)c1ccccc1)c1ccccc1` has an Emax of 60.3%. Molecule `C=C(C(=O)N[C@@H](Cc1ccccc1)C(N)=O)[C@@H](NC(=O)[C@@H]1CCCN1C(=O)[C@@H](N)Cc1ccc(O)cc1)c1ccccc1` has an Emax of 70.8%. Molecule `C=C(C(N)=O)[C@@H](NC(=O)[C@H](Cc1c[nH]c2ccccc12)NC(=O)[C@@H]1CCCN1C(=O)[C@@H](N)Cc1ccc(O)cc1)c1ccc2c(c1)OCO2` has an Emax of 83.9%. `C=C(C(N)=O)[C@@H](NC(=O)[C@H](Cc1c[nH]c2ccccc12)NC(=O)[C@@H]1CCCN1C(=O)[C@@H](N)Cc1ccc(O)cc1)c1cccc(Cl)c1` gave an Emax of 92.5%.

Test system: Mus musculus
Assay: Antinociceptive activity in icv dosed Kunming mouse assessed as inhibition of heat-induced tail flick after 5 to 60 mins
Assay type: functional
Settings: not given
How it was run: as §1
In the case of `C=C(C(N)=O)[C@@H](NC(=O)C(=C)[C@@H](NC(=O)[C@@H]1CCCN1C(=O)[C@@H](N)Cc1ccc(O)cc1)c1ccccc1)c1ccccc1`, the inhibition is reported as “Dose-dependent effect”. For `C=C(C(=O)N[C@@H](Cc1ccccc1)C(N)=O)[C@@H](NC(=O)[C@@H]1CCCN1C(=O)[C@@H](N)Cc1ccc(O)cc1)c1ccccc1`, the inhibition was “Dose-dependent effect”. In the case of `C=C(C(N)=O)[C@@H](NC(=O)[C@H](Cc1c[nH]c2ccccc12)NC(=O)[C@@H]1CCCN1C(=O)[C@@H](N)Cc1ccc(O)cc1)c1cccc(Cl)c1`, the inhibition is reported as “Dose-dependent effect”.

Same assay, conditions: central
With `C=C(C(N)=O)[C@@H](NC(=O)[C@H](Cc1c[nH]c2ccccc12)NC(=O)[C@@H]1CCCN1C(=O)[C@@H](N)Cc1ccc(O)cc1)c1cccc(Cl)c1` the ED50 was 0.00928 µmol/kg.

Test system: Mus musculus
Assay: Antinociceptive activity in naloxone treated Kunming mouse assessed as inhibition of heat-induced tail flick at 20 nmol/kg, icv after 10 mins post naloxone treatment
Assay type: functional, organism-based
Settings: not given
How it was run: as §1
In the case of `C=C(C(N)=O)[C@@H](NC(=O)[C@H](Cc1c[nH]c2ccccc12)NC(=O)[C@@H]1CCCN1C(=O)[C@@H](N)Cc1ccc(O)cc1)c1cccc(Cl)c1`, the inhibition is reported as “inactive”.

Molecular target: Delta-type opioid receptor (Mus musculus) (UniProt P32300)
Sequence (P32300 whole entry): as above
Assay: Agonist activity at delta opioid receptor in Kunming mouse vas deferens assessed as inhibition of electrically-stimulated muscle contraction in presence of delta opioid receptor antagonist naltrindole
Assay type: functional, tissue-based
Settings: not given
In the case of `C=C(C(N)=O)[C@@H](NC(=O)C(=C)[C@@H](NC(=O)[C@@H]1CCCN1C(=O)[C@@H](N)Cc1ccc(O)cc1)c1ccccc1)c1ccccc1`, the inhibition is reported as “inactive”. In the case of `C=C(C(=O)N[C@@H](Cc1ccccc1)C(N)=O)[C@@H](NC(=O)[C@@H]1CCCN1C(=O)[C@@H](N)Cc1ccc(O)cc1)c1ccccc1`, the inhibition is reported as “inactive”. With `C=C(C(N)=O)[C@@H](NC(=O)[C@H](Cc1c[nH]c2ccccc12)NC(=O)[C@@H]1CCCN1C(=O)[C@@H](N)Cc1ccc(O)cc1)c1ccc2c(c1)OCO2` the inhibition was “inactive”. In the case of `C=C(C(N)=O)[C@@H](NC(=O)[C@H](Cc1c[nH]c2ccccc12)NC(=O)[C@@H]1CCCN1C(=O)[C@@H](N)Cc1ccc(O)cc1)c1cccc(Cl)c1`, the inhibition is reported as “inactive”.

Molecular target: Mu-type opioid receptor (Cavia porcellus, UniProt P97266)
Sequence (P97266 whole entry): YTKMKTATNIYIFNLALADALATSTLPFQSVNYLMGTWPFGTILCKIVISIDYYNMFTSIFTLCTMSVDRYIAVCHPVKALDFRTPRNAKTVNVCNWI
Assay: Agonist activity at mu opioid receptor in guinea pig ileum assessed as inhibition of electrically-stimulated muscle contraction
Assay type: functional, tissue-based
Settings: not given
`C=C(C(N)=O)[C@@H](NC(=O)C(=C)[C@@H](NC(=O)[C@@H]1CCCN1C(=O)[C@@H](N)Cc1ccc(O)cc1)c1ccccc1)c1ccccc1` gave an IC50 of 38.1 nM. In the case of `C=C(C(=O)N[C@@H](Cc1ccccc1)C(N)=O)[C@@H](NC(=O)[C@@H]1CCCN1C(=O)[C@@H](N)Cc1ccc(O)cc1)c1ccccc1`, the IC50 is reported as 20.9 nM. Molecule `C=C(C(N)=O)[C@@H](NC(=O)[C@H](Cc1c[nH]c2ccccc12)NC(=O)[C@@H]1CCCN1C(=O)[C@@H](N)Cc1ccc(O)cc1)c1ccc2c(c1)OCO2` has an IC50 of 14.3 nM. `C=C(C(N)=O)[C@@H](NC(=O)[C@H](Cc1c[nH]c2ccccc12)NC(=O)[C@@H]1CCCN1C(=O)[C@@H](N)Cc1ccc(O)cc1)c1cccc(Cl)c1` gave an IC50 of 7.66 nM.

Molecular target: T1, Mu-type opioid receptor
Assay: Agonist activity at mu opioid receptor expressed in HEK293 cells assessed as inhibition of forskolin-induced cAMP accumulation after 30 mins by liquid scintillation counter
Assay type: functional, cell-based
Settings: not given
For `C=C(C(N)=O)[C@@H](NC(=O)C(=C)[C@@H](NC(=O)[C@@H]1CCCN1C(=O)[C@@H](N)Cc1ccc(O)cc1)c1ccccc1)c1ccccc1`, the EC50 was 45.1 nM and the inhibition was “Dose-dependent effect”. In the case of `C=C(C(=O)N[C@@H](Cc1ccccc1)C(N)=O)[C@@H](NC(=O)[C@@H]1CCCN1C(=O)[C@@H](N)Cc1ccc(O)cc1)c1ccccc1`, the EC50 is reported as 36.5 nM and the inhibition is reported as “Dose-dependent effect”. For `C=C(C(N)=O)[C@@H](NC(=O)[C@H](Cc1c[nH]c2ccccc12)NC(=O)[C@@H]1CCCN1C(=O)[C@@H](N)Cc1ccc(O)cc1)c1ccc2c(c1)OCO2`, the EC50 was 10.7 nM and the inhibition was “Dose-dependent effect”. In the case of `C=C(C(N)=O)[C@@H](NC(=O)[C@H](Cc1c[nH]c2ccccc12)NC(=O)[C@@H]1CCCN1C(=O)[C@@H](N)Cc1ccc(O)cc1)c1cccc(Cl)c1`, the EC50 is reported as 0.72 nM and the inhibition is reported as “Dose-dependent effect”.
